“And” between values parts separate entries of the source, which are not always exact repeats. Equal values may be shown once.
What was measured:
[1] = target: T1, Neuropeptide Y receptor type 5 (Homo sapiens, UniProt Q15761); assay: (§1) In vitro binding affinity against human neuropeptide Y5 receptor
T1 sequence (Q15761 whole entry): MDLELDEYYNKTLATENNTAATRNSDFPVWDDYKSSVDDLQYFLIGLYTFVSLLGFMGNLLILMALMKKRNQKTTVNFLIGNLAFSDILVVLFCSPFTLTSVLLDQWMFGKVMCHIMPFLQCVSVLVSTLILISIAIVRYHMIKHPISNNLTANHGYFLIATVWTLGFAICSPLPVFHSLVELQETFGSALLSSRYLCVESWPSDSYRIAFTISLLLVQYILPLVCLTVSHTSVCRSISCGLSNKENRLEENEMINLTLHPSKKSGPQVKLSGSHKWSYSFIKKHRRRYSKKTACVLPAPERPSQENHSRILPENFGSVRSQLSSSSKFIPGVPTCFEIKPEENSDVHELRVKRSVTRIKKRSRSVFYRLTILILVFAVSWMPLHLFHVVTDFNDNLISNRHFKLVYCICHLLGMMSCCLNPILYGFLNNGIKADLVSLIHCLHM

[2] = target: T1, Neuropeptide Y receptor type 5; assay: as §1; remark: listed apart in the source
Method in brief: (§2)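 Reported as IC50 (nM), each value the mean of three separate experiments.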

[3] = (§3) Concentration (30 mg/kg, p.o.) in rat hypothalamus after 6 hours; format: ADME, organism-based; conditions: hypothalamus, po
Method in brief: (§4)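 Male rats (RA238), fasted overnight, given 30 mg/kg by oral gavage (5 mL/kg) in 20% Cremophore EL/water (w/w). Plasma and hypothalamus were sampled at 2 and 6 h post-dose and levels measured by LC-MS. Values are the mean of 3-6 animals per time point, as µg/mL plasma and µg/g hypothalamus.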

[4] = (§5) Concentration (30 mg/kg, p.o.) in rat hypothalamus after 2 hours; format: ADME, organism-based; conditions: hypothalamus, po; method in brief: as §4
[5] = (§6) Concentration (30 mg/kg, p.o.) in rat plasma after 6 hours; format: ADME, organism-based; conditions: plasma, po; method in brief: as §4
[6] = Concentration (30 mg/kg, p.o.) in rat plasma after 2 hours; format: ADME, organism-based; conditions: plasma, po; method in brief: as §4
[7] = target: T1, Neuropeptide Y receptor type 5; assay: In vitro binding affinity against human neuropeptide Y5 receptor measured as Ca+ response; method in brief: as §2
[8] = target: T2, Neuropeptide Y receptor type 5 (Rattus norvegicus, UniProt Q63634); assay: In vitro binding affinity against rat neuropeptide Y5 receptor; method in brief: as §2
T2 sequence (Q63634 whole entry): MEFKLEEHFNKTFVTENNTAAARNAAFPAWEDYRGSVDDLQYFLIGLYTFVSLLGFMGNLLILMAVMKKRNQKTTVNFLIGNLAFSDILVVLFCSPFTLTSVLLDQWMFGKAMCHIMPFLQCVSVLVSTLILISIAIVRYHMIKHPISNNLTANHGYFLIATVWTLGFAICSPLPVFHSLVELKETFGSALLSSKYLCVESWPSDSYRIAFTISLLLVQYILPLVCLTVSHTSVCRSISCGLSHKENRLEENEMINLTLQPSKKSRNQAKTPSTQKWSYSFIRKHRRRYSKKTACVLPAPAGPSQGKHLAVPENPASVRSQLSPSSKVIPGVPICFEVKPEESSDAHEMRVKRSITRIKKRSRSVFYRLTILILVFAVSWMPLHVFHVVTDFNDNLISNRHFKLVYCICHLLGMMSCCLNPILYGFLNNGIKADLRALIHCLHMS

Rattus norvegicus [9] = assay: as §3; format: ADME, organism-based; conditions: in vivo, po, 6 h; method in brief: as §4
Rattus norvegicus [10] = assay: as §5; format: ADME, organism-based; conditions: in vivo, po, 2 h; method in brief: as §4
Rattus norvegicus [11] = assay: as §6; format: ADME, organism-based; conditions: in vivo, po, 6 h; method in brief: as §4

Compound	IC50 [1] [nM]	other results
Cc1ccc2c(c1)-c1nc(NCC3CCN(C(=O)c4ccccn4)CC3)sc1CCO2	25	
O=C1CC[C@H](C(=O)N2CCC(CNc3nc4c(s3)CCCc3ccc(F)cc3-4)CC2)O1	4	
O=C([C@H]1CCCO1)N1CCC(CNc2nc3c(s2)CCOc2ccc(F)cc2-3)CC1		IC50 [2]: 5 nM; concentration at 6 h [3]: 1080 ng/g; concentration at 2 h [4]: 2440 ng/g; concentration at 6 h [5]: 390 ng/mL; concentration at 2 h [6]: 970 ng/mL
COCCNCC(=O)N1CCC(CNc2nc3c(s2)CCCc2ccc(F)cc2-3)CC1	2	
O=C(CC1CC1)N[C@H]1CC[C@H](CNc2nc3c(s2)CCCc2ccc(F)cc2-3)CC1	6	
CN(C)C(=O)CCCCNc1nc2c(s1)CCCc1ccc(F)cc1-2	25	
CN(CC(=O)N1CCC(CNc2nc3c(s2)CCCc2ccc(F)cc2-3)CC1)CC1CC1	3	
O=C(CNCC1CC1)N1CCC(CNc2nc3c(s2)CCCc2ccc(F)cc2-3)CC1	6	
Cc1ccc2c(c1)-c1nc(NCC3CCN(C(=O)[C@H]4CCCO4)CC3)sc1CCO2	5	IC50 [7]: 40 nM; concentration at 6 h [3]: 400 ng/g; concentration at 2 h [4]: 1460 ng/g; concentration at 6 h [5]: 260 ng/mL; IC50 [8]: 2.9 nM; concentration at 2 h [6]: 870 ng/mL
O=C(CN1CCCCC1)N1CCC(CNc2nc3c(s2)CCOc2ccc(F)cc2-3)CC1		IC50 [2]: 71 nM
COCCC(=O)N1CCC(CNc2nc3c(s2)CCOc2ccc(F)cc2-3)CC1		IC50 [2]: 22 nM
O=C(CN1CCCCC1)N[C@H]1CC[C@H](CNc2nc3c(s2)CCCc2ccc(F)cc2-3)CC1	29	
O=C([C@H]1CCCO1)N1CCC(CNc2nc3c(s2)CCCc2ccc(F)cc2-3)CC1	2	Concentration (Rattus norvegicus [9]): 0.67 µg/g; concentration at 6 h [3]: 670 ng/g; Concentration (Rattus norvegicus [10]): 0.86 µg/g and 2.44 µg/g; Concentration (Rattus norvegicus [11]): 220 ng/mL; concentration at 6 h [5]: 220 ng/mL
O=C([C@@H]1CCCO1)N1CCC(CNc2nc3c(s2)CCOc2ccc(F)cc2-3)CC1		IC50 [2]: 19 nM; concentration at 6 h [3]: 640 ng/g; concentration at 2 h [4]: 5480 ng/g; concentration at 6 h [5]: 140 ng/mL; concentration at 2 h [6]: 930 ng/mL
Fc1ccc(-c2csc(Nc3ccccc3)n2)cc1	1600	
COCC(=O)N1CCC(CNc2nc3c(s2)CCCc2ccc(F)cc2-3)CC1	2	
COCCC(=O)N1CCC(CNc2nc3c(s2)CCCc2ccc(F)cc2-3)CC1	2	
Cc1ccc2c(c1)-c1nc(NCC3CCN(C(=O)C(C)C)CC3)sc1CCO2	5	IC50 [7]: 61 nM; concentration at 6 h [3]: 880 ng/g; concentration at 2 h [4]: 2420 ng/g; concentration at 6 h [5]: 330 ng/mL; concentration at 2 h [6]: 840 ng/mL
CN(C)S(=O)(=O)NC[C@H]1CC[C@H](Nc2nc3c(s2)-c2ccccc2Sc2ccccc2-3)CC1	15	
CN(C)CCCC(=O)N[C@H]1CC[C@H](CNc2nc3c(s2)CCCc2ccc(F)cc2-3)CC1	290	
CCCCC(=O)N1CCC(CNc2nc3c(s2)CCOc2ccc(C)cc2-3)CC1	7	
CN(C)CC(=O)N1CCC(CNc2nc3c(s2)CCCc2ccc(F)cc2-3)CC1	4	

Compound	IC50 [1] [nM]	other results
CC(C)N1CCN(CC(=O)N[C@H]2CC[C@H](CNc3nc4c(s3)CCCc3ccc(F)cc3-4)CC2)CC1	210	
CC(C)C(=O)N1CCC(CNc2nc3c(s2)CCOc2cc(F)c(Cl)cc2-3)CC1	13	
CC(=O)NC1CCN(CC(=O)Nc2nc3c(s2)CCCc2ccc(F)cc2-3)CC1	78	
CN(CC(=O)N1CCC(CNc2nc3c(s2)CCOc2ccc(F)cc2-3)CC1)CC1CC1		IC50 [2]: 18 nM
O=C(CN1CCOCC1)N1CCC(CNc2nc3c(s2)CCOc2ccc(F)cc2-3)CC1		IC50 [2]: 41 nM
CCCN(C)CC(=O)N[C@H]1CC[C@H](CNc2nc3c(s2)CCCc2ccc(F)cc2-3)CC1	6	
CC(C)C(=O)N1CCC(CNc2nc3c(s2)CCOc2cc(F)c(F)cc2-3)CC1	40	
CCCCC(=O)N[C@H]1CC[C@H](CNc2nc3c(s2)CCCc2ccc(F)cc2-3)CC1	6	
O=C(CNCC1CCCO1)N1CCC(CNc2nc3c(s2)CCCc2ccc(F)cc2-3)CC1 (centres undefined)	6	
CN1CCN(CC(=O)N2CCC(CNc3nc4c(s3)CCCc3ccc(F)cc3-4)CC2)CC1	24	
O=C(CCN1CCCCC1)N[C@H]1CC[C@H](CNc2nc3c(s2)CCCc2ccc(F)cc2-3)CC1	150	
CCOCC(=O)N1CCC(CNc2nc3c(s2)CCOc2ccc(F)cc2-3)CC1	28	
O=C1CCCN1[C@H]1CC[C@H](CNc2nc3c(s2)CCCc2ccc(F)cc2-3)CC1	5	
CCCCC(=O)N1CCC(CNc2nc3c(s2)CCOc2cc(F)c(F)cc2-3)CC1	38	
O=C(c1ccccc1F)N1CCC(CNc2nc3c(s2)CCCc2ccc(F)cc2-3)CC1	20	
CS(=O)(=O)NC[C@H]1CC[C@H](Nc2nc(-c3ccc(F)cc3)cs2)CC1	23	
O=C(CN1CCCCC1)N1CCC(CNc2nc3c(s2)CCCc2ccc(Cl)cc2-3)CC1	7	
COC[C@@H]1CCCN1CC(=O)N1CCC(CNc2nc3c(s2)CCCc2ccc(F)cc2-3)CC1	3	
O=C(CN1CCCCC1)N1CCC(CNc2nc3c(s2)CCCc2ccccc2-3)CC1	6	
CC(C)C(=O)N1CCC(CNc2nc3c(s2)CCOc2cc(Cl)c(F)cc2-3)CC1	99	
Cc1ccc2c(c1)-c1nc(NCC3CCN(C(=O)[C@@H]4CCCO4)CC3)sc1CCO2	17	
CC(=O)N1CCC(CNc2nc3c(s2)CCOc2ccc(F)cc2-3)CC1		IC50 [2]: 69 nM

Compound	IC50 [1] [nM]	other results
CC(C)C(=O)N1CCC(CNc2nc3c(s2)CCCc2ccc(F)cc2-3)CC1	2	
COCC(=O)N1CCC(CNc2nc3c(s2)CCOc2ccc(F)cc2-3)CC1		IC50 [2]: 37 nM
O=C(CN1CCOCC1)N1CCC(CNc2nc3c(s2)CCCc2ccc(F)cc2-3)CC1	2	
COc1ccc2c(c1)-c1nc(NCC3CCN(C(=O)CCN4CCCCC4)CC3)sc1CCO2	2460	
CC(=O)C1(c2ccccc2)CCC(CC(=O)Nc2nc3c(s2)CCCc2ccc(F)cc2-3)CC1 (centres undefined)	15	
O=C(N[C@H]1CC[C@H](CNc2nc3c(s2)CCCc2ccc(F)cc2-3)CC1)c1cccs1	15	
Nc1nc2c(s1)-c1ccccc1Sc1ccccc1-2	1800	
O=C(N[C@H]1CC[C@H](CNc2nc3c(s2)CCCc2ccc(F)cc2-3)CC1)C1CC1	6	
O=C(C1CCOC1)N1CCC(CNc2nc3c(s2)CCCc2ccc(F)cc2-3)CC1 (centres undefined)	1	concentration at 6 h [3]: 440 ng/g; concentration at 2 h [4]: 1220 ng/g; concentration at 6 h [5]: 140 ng/mL; concentration at 2 h [6]: 540 ng/mL
O=C(CN1CCCCC1)N1CCC(CNc2nc3c(s2)CCCc2ccc(F)cc2-3)CC1	4	concentration at 6 h [3]: 620 ng/g; concentration at 2 h [4]: 1170 ng/g; concentration at 6 h [5]: 130 ng/mL; concentration at 2 h [6]: 240 ng/mL
COC(=O)N[C@H]1CC[C@H](CNc2nc3c(s2)CCCc2ccc(F)cc2-3)CC1	2	
CCCCC(=O)N1CCC(CNc2nc3c(s2)CCOc2ccc(OC)cc2-3)CC1	17	
CCCCC(=O)N1CCC(CNc2nc3c(s2)CCOc2ccc(F)cc2-3)CC1	7	IC50 [7]: 100 nM; concentration at 6 h [3]: 260 ng/g; concentration at 2 h [4]: 2230 ng/g; concentration at 6 h [5]: 70 ng/mL; IC50 [8]: 6 nM; concentration at 2 h [6]: 740 ng/mL
CN(C)CC(=O)N[C@H]1CC[C@H](CNc2nc3c(s2)CCCc2ccc(F)cc2-3)CC1	81	
Cc1ccc2c(c1)-c1nc(NCC3CCN(C(=O)COC(C)C)CC3)sc1CCO2	21	
CC(=O)N1CCC(CNc2nc3c(s2)CCCc2ccc(F)cc2-3)CC1	2	IC50 [7]: 254 nM; concentration at 6 h [3]: 290 ng/g; concentration at 2 h [4]: 3700 ng/g; concentration at 6 h [5]: 70 ng/mL; concentration at 2 h [6]: 950 ng/mL
COCCCNCC(=O)N1CCC(CNc2nc3c(s2)CCCc2ccc(F)cc2-3)CC1	15	
CN(C)S(=O)(=O)NC[C@H]1CC[C@H](Nc2nc3c(s2)CCSc2ccc(F)cc2-3)CC1	3	
CCOC(=O)N1CCC(CNc2nc3c(s2)CCCc2ccc(F)cc2-3)CC1	4	
CCOCC(=O)N1CCC(CNc2nc3c(s2)CCOc2ccc(C)cc2-3)CC1	18	
CCCCC(=O)N1CCC(CNc2nc3c(s2)CCOc2cc(F)c(Cl)cc2-3)CC1	20	
O=C(C1CC1)N1CCC(CNc2nc3c(s2)CCCc2ccc(F)cc2-3)CC1	2	

From ChEMBL document CHEMBL1146725, “Discovery and SAR of potent, orally available and brain-penetrable 5,6-dihydro-4H-3-thia-1-aza-benzo[e]azulen- and 4,5-dihydro-6-oxa-3-thia-1-aza-benzo[e]azulen derivatives as neuropeptide Y Y5 receptor antagonists” (Bioorg Med Chem Lett, 2004)
